According to ChEMBL document CHEMBL4325879, “Optimization of substituted cinnamic acyl sulfonamide derivatives as tubulin polymerization inhibitors with anticancer activity” (Bioorg Med Chem Lett, 2018):
Values after ≈ are worked out from the molar mass of the structure shown.

Assays:
[1] = target: Tubulin (Bos taurus, UniProt Q6B856+Q862L2+Q862F3); assay: Inhibition of bovine brain tubulin polymerization after 20 mins in presence of GTP by spectrophotometric analysis
[2] = tested on: MCF7; assay: Antiproliferative activity against human MCF7 cells after 48 hrs by MTT assay; format: functional, cell-based; settings: MCF7, 48 h
In short: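 MCF-7 human breast cancer cells exposed to compounds for 48 h. Cytotoxicity read by MTT assay. IC50 taken as the concentration giving 50% inhibition of cell growth.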

SMILES	IC50 [1] [µM]	pIC50 [1]	IC50 [2] [mg/L]
O=C(/C=C/c1ccc2c(c1)OCO2)NS(=O)(=O)c1ccc(Cl)cc1	94.72	4.024	47.3 (≈ 129 µM)
O=C(/C=C/c1ccc2c(c1)OCCO2)NS(=O)(=O)c1ccc(Br)cc1	> 100		> 100
O=C(/C=C/c1ccc2c(c1)OCCCO2)NS(=O)(=O)c1ccc(F)cc1	> 100		> 100
COc1cc2c(c(OC)c1OC)-c1ccc(OC)c(=O)cc1[C@@H](NC(C)=O)CC2 [COLCHICINE]			0.33 (≈ 0.826 µM)
O=C(/C=C/c1ccc2c(c1)OCCO2)NS(=O)(=O)c1ccccc1	5.47	5.262	2.16 (≈ 6.25 µM)
O=C(/C=C/c1ccc2c(c1)OCCCO2)NS(=O)(=O)c1ccc(Br)cc1	> 100		> 100
O=C(/C=C/c1ccc2c(c1)OCCO2)NS(=O)(=O)c1ccc(F)cc1	27.46	4.562	52.1 (≈ 143 µM)
Cc1ccc(S(=O)(=O)NC(=O)/C=C/c2ccc3c(c2)OCO3)cc1	40.85	4.389	48.9 (≈ 142 µM)
O=C(/C=C/c1ccc2c(c1)OCCO2)NS(=O)(=O)c1ccc(Cl)cc1	87.92	4.056	51.3 (≈ 135 µM)

Now from value to molecule:

IC50 [1] [µM]	pIC50 [1]	IC50 [2] [mg/L]	SMILES
49.01	4.31	53.9 (≈ 150 µM)	O=C(/C=C/c1ccc2c(c1)OCCCO2)NS(=O)(=O)c1ccccc1
93.33	4.03	> 100	Cc1ccc(S(=O)(=O)NC(=O)/C=C/c2ccc3c(c2)OCCO3)cc1
76.9	4.114	74 (≈ 212 µM)	O=C(/C=C/c1ccc2c(c1)OCO2)NS(=O)(=O)c1ccc(F)cc1
> 100		> 100	Cc1ccc(S(=O)(=O)NC(=O)/C=C/c2ccc3c(c2)OCCCO3)cc1
> 100		> 100	O=C(/C=C/c1ccc2c(c1)OCCCO2)NS(=O)(=O)c1ccc(Cl)cc1
51.59	4.288	89 (≈ 217 µM)	O=C(/C=C/c1ccc2c(c1)OCO2)NS(=O)(=O)c1ccc(Br)cc1
0.88	6.056	0.17 (≈ 0.513 µM)	O=C(/C=C/c1ccc2c(c1)OCO2)NS(=O)(=O)c1ccccc1
